Laboratory results reported in ChEMBL document CHEMBL4043093, “2-Oxo-3, 4-dihydropyrimido[4, 5-d]pyrimidinyl derivatives as new irreversible pan fibroblast growth factor receptor (FGFR) inhibitors” (Eur J Med Chem, 2017).

Legend:
[1] = biological target: Cyclin-dependent kinase 11B (Homo sapiens) (UniProt P21127); assay: Inhibition of wild-type human partial length CDK11 (M1 to N360 residues) expressed in Escherichia coli BL21 assessed as residual activity at 1000 nM after […] by Kinomescan method relative to control
[2] = biological target: Receptor-interacting serine/threonine-protein kinase 2 (Homo sapiens) (UniProt O43353); assay: Inhibition of wild-type human partial length RIPK2 (M1 to K310 residues) expressed in Escherichia coli BL21 assessed as residual activity at 1000 nM after 30 mins by Kinomescan method relative to control
[3] = biological target: Fibroblast growth factor receptor 2 (Homo sapiens, UniProt P21802); assay: Inhibition of human recombinant cytoplasmic His-tagged FGFR2 (403 to 822 residues) expressed in baculovirus using Tyr-4 peptide after 1 hr by FRET-based Z'-Lyte assay
[4] = tested on: Mast/stem cell growth factor receptor Kit (Homo sapiens), P10721 [A829P]; assay: Inhibition of human partial length KIT A829P mutant (I571 to D952 residues) expressed in HEK293 cells assessed as residual activity at 1000 nM after 30 mins by Kinomescan method relative to control; assay type: cell-based
In short: (§1)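 KINOMEscan binding panel of 456 kinases, with the test compound at a single concentration of 1 µM. Read-out is Percent Control.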

[5] = biological target: Ribosomal protein S6 kinase alpha-2 (Homo sapiens) (UniProt Q15349); assay: Inhibition of wild-type human partial length C-terminal RSK2 kinase domain 2 (V402 to S715 residues) expressed in HEK293 cells assessed as residual activity at 1000 nM after 30 mins by Kinomescan method relative to control; assay type: cell-based
[6] = biological target: Serine/threonine-protein kinase Chk1 (Homo sapiens) (UniProt O14757); assay: Inhibition of wild-type human partial length CHEK1 (M1 to G289 residues) expressed in Escherichia coli BL21 assessed as residual activity at 1000 nM after 30 mins by Kinomescan method relative to control
[7] = biological target: Tyrosine-protein kinase Fgr (Homo sapiens) (UniProt P09769); assay: Inhibition of wild-type human partial length FGR (L233 to T529 residues) expressed in Escherichia coli BL21 assessed as residual activity at 1000 nM after 30 mins by Kinomescan method relative to control
[8] = tested on: Tyrosine-protein kinase ABL1 (Homo sapiens), P00519 [H396P]; assay: Inhibition of human non-phosphorylated ABL1 H396P mutant (S229 to K512 residues) expressed in HEK293 cells assessed as residual activity at 1000 nM after 30 mins by Kinomescan method relative to control; assay type: cell-based; in short: as §1
[9] = biological target: Serine/threonine-protein kinase BRSK1 (Homo sapiens) (UniProt Q8TDC3); assay: Inhibition of wild-type human partial length BRSK1 (M1 to E754 residues) expressed in Escherichia coli BL21 assessed as residual activity at 1000 nM after 30 mins by Kinomescan method relative to control
[10] = biological target: Macrophage-stimulating protein receptor (Homo sapiens) (UniProt Q04912); assay: Inhibition of wild-type human partial length MST1R (I1057 to L1363 residues) expressed in Escherichia coli BL21 assessed as residual activity at 1000 nM after 30 mins by Kinomescan method relative to control
[11] = biological target: Serine/threonine-protein kinase N2 (Homo sapiens) (UniProt Q16513); assay: Inhibition of wild-type human partial length PKN2 (E634 to C984 residues) expressed in Escherichia coli BL21 assessed as residual activity at 1000 nM after 30 mins by Kinomescan method relative to control
[12] = biological target: Mitogen-activated protein kinase kinase kinase 6 (Homo sapiens) (UniProt O95382); assay: Inhibition of wild-type human partial length ASK2 (M278 to R972 residues) expressed in HEK293 cells assessed as residual activity at 1000 nM after 30 mins by Kinomescan method relative to control; assay type: cell-based
[13] = biological target: Mitogen-activated protein kinase kinase kinase kinase 4 (Homo sapiens) (UniProt O95819); assay: Inhibition of wild-type human partial length MAP4K4 (M1 to R310 residues) expressed in Escherichia coli BL21 assessed as residual activity at 1000 nM after 30 mins by Kinomescan method relative to control
[14] = biological target: Ephrin type-A receptor 7 (Homo sapiens) (UniProt Q15375); assay: Inhibition of wild-type human partial length EPHA7 (Y608 to S912 residues) expressed in Escherichia coli BL21 assessed as residual activity at 1000 nM after 30 mins by Kinomescan method relative to control
[15] = tested on: Tyrosine-protein kinase ABL1 (Homo sapiens), P00519 [Q252H]; assay: Inhibition of human phosphorylated ABL1 Q252H mutant expressed in HEK293 cells assessed as residual activity at 1000 nM after 30 mins by Kinomescan method relative to control; assay type: cell-based
In short: (§2)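 Single-point screen at a fixed 1 µM, run within a 456-kinase DiscoveRx KINOMEscan panel. Each kinase's read-out is Percent Control, i.e. signal relative to a control without compound. Hits were scored by a Percent Control < 35 cut-off, and an S(35) selectivity score was calculated across the non-mutant kinases.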

[16] = tested on: Epidermal growth factor receptor (Homo sapiens), P00533 [L858R,T790M]; assay: Inhibition of human partial length EGFR L858R/T790M double mutant (R669 to V1011 residues) expressed in HEK293 cells assessed as residual activity at 1000 nM after 30 mins by Kinomescan method relative to control; assay type: cell-based; in short: as §1
[17] = tested on: Phosphatidylinositol 4,5-bisphosphate 3-kinase catalytic subunit alpha isoform (Homo sapiens), P42336 [M1043I]; assay: Inhibition of human partial length PIK3CA M1043I mutant (R108 to N1068 residues) expressed in HEK293 cells assessed as residual activity at 1000 nM after 30 mins by Kinomescan method relative to control; assay type: cell-based; in short: as §2
[18] = biological target: Bone morphogenetic protein receptor type-1A (Homo sapiens) (UniProt P36894); assay: Inhibition of wild-type human partial length BMPR1A (Q214 to I532 residues) expressed in Escherichia coli BL21 assessed as residual activity at 1000 nM after 30 mins by Kinomescan method relative to control
[19] = biological target: TRAF2 and NCK-interacting protein kinase (Homo sapiens) (UniProt Q9UKE5); assay: Inhibition of wild-type human partial length TNIK (D4 to K311 residues) expressed in Escherichia coli BL21 assessed as residual activity at 1000 nM after 30 mins by Kinomescan method relative to control
[20] = biological target: Dual specificity tyrosine-phosphorylation-regulated kinase 1B (Homo sapiens) (UniProt Q9Y463); assay: Inhibition of wild-type human full length DYRK1B (M1 to S629 residues) expressed in Escherichia coli BL21 assessed as residual activity at 1000 nM after 30 mins by Kinomescan method relative to control
In short: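 Single-concentration screen at 1 µM across a 456-kinase KINOMEscan panel. The read-out is Percent Control for each kinase.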

[21] = biological target: Tyrosine-protein kinase Srms (Homo sapiens) (UniProt Q9H3Y6); assay: Inhibition of wild-type human partial length SRMS (L208 to P488 residues) expressed in HEK293 cells assessed as residual activity at 1000 nM after 30 mins by Kinomescan method relative to control; assay type: cell-based

Chain of Dual specificity tyrosine-phosphorylation-regulated kinase 1B (Homo sapiens) (Q9Y463 whole entry, looked up, the tested form may be a part): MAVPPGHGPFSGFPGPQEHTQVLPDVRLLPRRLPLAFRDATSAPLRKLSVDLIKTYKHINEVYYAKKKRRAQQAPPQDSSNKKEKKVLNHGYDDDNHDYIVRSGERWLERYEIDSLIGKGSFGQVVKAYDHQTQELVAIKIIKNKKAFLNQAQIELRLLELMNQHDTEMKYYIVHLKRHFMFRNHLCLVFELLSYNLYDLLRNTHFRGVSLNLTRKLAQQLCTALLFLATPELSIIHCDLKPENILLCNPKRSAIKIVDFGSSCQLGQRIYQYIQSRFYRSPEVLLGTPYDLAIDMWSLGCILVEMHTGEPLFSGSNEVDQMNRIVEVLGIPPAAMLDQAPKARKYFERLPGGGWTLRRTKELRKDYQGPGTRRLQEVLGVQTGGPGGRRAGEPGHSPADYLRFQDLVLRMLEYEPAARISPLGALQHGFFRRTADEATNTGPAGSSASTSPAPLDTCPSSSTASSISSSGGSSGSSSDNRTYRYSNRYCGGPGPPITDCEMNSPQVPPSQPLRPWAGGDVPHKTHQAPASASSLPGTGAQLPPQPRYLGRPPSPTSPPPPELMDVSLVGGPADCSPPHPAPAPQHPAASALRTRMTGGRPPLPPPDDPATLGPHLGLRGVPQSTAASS
Chain of Macrophage-stimulating protein receptor (Homo sapiens) (Q04912 25-304 limits assumed): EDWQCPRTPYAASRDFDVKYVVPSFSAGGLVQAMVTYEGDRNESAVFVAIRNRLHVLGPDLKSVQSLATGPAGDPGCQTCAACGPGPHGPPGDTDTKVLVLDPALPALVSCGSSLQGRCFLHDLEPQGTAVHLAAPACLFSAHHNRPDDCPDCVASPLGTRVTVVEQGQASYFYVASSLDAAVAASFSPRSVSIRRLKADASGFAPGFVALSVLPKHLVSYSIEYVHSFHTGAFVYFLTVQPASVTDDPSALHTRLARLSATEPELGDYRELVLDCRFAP
Chain of Macrophage-stimulating protein receptor (Homo sapiens) (Q04912 310-1400 limits assumed): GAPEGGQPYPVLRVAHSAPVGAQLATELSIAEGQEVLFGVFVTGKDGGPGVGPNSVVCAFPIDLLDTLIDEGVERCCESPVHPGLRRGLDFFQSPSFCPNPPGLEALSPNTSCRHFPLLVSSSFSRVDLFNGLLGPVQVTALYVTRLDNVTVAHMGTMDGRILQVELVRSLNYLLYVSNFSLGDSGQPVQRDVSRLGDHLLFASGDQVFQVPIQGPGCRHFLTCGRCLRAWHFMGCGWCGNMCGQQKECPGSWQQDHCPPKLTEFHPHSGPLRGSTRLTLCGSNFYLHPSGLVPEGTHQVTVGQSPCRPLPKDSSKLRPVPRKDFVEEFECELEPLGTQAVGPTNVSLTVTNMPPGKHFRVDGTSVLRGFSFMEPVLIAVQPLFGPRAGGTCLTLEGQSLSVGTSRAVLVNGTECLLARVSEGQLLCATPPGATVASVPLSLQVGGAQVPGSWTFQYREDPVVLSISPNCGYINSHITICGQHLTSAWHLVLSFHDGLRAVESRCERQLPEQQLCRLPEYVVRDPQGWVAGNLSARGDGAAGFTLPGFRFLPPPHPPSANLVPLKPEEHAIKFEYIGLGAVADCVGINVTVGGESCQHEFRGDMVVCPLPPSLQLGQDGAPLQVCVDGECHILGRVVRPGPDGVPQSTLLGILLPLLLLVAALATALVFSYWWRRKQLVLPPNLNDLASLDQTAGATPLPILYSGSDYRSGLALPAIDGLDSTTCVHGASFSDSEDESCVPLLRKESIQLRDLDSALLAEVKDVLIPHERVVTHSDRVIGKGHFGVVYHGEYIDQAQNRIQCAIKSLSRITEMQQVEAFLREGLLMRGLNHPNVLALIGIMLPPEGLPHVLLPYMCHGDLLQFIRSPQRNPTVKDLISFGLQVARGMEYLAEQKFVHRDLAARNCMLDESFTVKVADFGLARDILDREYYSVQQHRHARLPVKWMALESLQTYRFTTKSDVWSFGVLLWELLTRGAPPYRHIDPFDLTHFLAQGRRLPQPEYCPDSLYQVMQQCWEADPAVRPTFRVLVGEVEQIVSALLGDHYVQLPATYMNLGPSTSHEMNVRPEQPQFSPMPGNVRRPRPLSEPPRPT
Chain of Receptor-interacting serine/threonine-protein kinase 2 (Homo sapiens) (O43353 whole entry, the tested form may be a part): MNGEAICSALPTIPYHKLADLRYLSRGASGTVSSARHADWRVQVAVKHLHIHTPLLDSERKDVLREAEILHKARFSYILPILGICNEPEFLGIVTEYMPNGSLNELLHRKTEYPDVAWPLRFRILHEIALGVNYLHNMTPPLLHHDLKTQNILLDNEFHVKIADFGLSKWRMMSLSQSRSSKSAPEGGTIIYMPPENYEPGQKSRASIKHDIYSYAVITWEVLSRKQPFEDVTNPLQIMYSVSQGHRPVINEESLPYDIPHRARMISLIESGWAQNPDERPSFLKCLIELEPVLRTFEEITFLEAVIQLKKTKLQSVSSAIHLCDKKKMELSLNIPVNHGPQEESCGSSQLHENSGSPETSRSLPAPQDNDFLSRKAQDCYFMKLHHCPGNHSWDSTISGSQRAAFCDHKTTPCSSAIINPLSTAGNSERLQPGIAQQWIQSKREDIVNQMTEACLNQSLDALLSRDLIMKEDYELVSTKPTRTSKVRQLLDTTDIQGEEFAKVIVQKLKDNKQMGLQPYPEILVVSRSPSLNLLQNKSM
Chain of Serine/threonine-protein kinase Chk1 (Homo sapiens) (O14757 whole entry, the tested form may be a part): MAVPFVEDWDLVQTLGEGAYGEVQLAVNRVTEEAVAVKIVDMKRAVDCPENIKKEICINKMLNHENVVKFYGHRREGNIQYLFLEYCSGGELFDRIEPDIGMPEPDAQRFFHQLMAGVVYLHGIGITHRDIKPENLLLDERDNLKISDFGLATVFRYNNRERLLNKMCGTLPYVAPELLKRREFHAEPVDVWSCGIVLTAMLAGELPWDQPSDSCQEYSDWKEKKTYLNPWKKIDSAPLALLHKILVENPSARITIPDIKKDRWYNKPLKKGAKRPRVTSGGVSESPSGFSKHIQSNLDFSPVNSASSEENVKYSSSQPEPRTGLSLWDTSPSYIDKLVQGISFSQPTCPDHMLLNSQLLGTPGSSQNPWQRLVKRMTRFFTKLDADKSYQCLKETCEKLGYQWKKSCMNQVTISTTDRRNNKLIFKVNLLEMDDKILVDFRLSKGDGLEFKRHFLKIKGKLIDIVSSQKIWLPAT
Chain of Bone morphogenetic protein receptor type-1A (Homo sapiens) (P36894 whole entry, the tested form may be a part): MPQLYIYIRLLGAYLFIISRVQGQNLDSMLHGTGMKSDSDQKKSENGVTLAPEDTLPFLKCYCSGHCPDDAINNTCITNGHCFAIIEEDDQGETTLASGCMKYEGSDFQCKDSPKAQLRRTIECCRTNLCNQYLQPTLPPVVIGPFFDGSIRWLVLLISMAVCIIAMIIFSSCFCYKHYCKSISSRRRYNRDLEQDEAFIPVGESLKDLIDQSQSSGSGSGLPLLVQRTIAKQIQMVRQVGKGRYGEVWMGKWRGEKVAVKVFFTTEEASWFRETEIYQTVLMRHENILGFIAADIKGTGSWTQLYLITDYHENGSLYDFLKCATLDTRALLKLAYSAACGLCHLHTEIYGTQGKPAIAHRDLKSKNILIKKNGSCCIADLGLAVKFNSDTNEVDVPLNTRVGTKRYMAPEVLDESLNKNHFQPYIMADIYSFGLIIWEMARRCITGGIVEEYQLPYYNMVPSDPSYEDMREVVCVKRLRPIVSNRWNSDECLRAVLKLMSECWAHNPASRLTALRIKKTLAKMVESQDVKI
Chain of Ribosomal protein S6 kinase alpha-2 (Homo sapiens) (Q15349 whole entry, the tested form may be a part): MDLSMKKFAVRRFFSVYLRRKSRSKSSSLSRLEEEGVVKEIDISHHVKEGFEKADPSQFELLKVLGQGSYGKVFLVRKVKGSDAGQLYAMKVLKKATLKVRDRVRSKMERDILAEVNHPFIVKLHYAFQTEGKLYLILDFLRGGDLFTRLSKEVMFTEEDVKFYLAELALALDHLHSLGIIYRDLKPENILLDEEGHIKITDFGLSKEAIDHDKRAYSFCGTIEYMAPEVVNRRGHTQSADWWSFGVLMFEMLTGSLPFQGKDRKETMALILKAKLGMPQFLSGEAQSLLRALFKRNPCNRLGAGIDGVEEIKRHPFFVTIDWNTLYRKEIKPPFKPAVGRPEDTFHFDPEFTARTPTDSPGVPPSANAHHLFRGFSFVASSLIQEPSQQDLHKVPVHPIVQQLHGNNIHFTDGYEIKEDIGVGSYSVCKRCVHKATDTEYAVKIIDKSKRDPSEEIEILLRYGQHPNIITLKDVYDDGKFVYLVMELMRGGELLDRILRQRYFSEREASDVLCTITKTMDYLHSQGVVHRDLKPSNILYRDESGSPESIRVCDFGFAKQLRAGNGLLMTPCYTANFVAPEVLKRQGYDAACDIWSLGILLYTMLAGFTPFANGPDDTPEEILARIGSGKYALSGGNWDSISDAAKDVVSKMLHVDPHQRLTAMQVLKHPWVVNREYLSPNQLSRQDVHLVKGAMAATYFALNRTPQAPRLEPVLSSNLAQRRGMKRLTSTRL
Chain of Tyrosine-protein kinase Fgr (Homo sapiens) (P09769 2-529 limits assumed): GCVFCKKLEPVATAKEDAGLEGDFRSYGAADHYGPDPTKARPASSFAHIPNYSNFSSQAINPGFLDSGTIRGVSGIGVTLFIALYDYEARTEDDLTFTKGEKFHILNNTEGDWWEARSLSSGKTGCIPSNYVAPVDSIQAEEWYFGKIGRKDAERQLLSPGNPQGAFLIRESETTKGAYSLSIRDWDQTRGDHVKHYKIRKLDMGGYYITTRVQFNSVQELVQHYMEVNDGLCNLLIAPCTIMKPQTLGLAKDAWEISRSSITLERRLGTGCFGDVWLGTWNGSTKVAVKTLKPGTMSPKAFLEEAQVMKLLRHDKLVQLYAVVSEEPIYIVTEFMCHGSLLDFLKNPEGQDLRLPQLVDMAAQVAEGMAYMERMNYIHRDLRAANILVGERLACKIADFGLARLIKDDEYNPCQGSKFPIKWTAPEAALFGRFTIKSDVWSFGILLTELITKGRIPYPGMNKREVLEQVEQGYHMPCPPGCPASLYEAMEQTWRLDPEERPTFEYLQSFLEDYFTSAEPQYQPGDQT

## COc1cc(OC)c(Cl)c(N2Cc3cnc(Nc4ccc(F)cc4)nc3N(C3CCN(C(=O)/C=C/CN(C)C)CC3)C2=O)c1Cl
[1]
  Activity: 79%
[2]
  Activity: 100%
[3]
  IC50: 1.45 nM
[4]
  Activity: 30%
[5]
  Activity: 96%
[6]
  Activity: 100%
[7]
  Activity: 19%
[8]
  Activity: 31%
[9]
  Activity: 100%
[10]
  Activity: 95%
[11]
  Activity: 91%
[12]
  Activity: 100%
[13]
  Activity: 100%
[14]
  Activity: 99%
[15]
  Activity: 31%
[16]
  Activity: 94%
[17]
  Activity: 95%
[18]
  Activity: 100%
[19]
  Activity: 94%
[20]
  Activity: 81%
[21]
  Activity: 100%
